An excerpt weighted towards active compounds, which were near 1.2% of everything screened.
Glyco luc inh: blocks N-linked glycosylation in D54 reporter cells. D54 ERlucT glycosylation luciferase reporter, 24 h; percent of 100 nM tunicamycin response. reporter increase, % at 12.5 µM. 360,000 tested, 0.23% active. AID 588692;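 active means mean luciferase reporter signal, scaled so untreated is 0 and the glycosylation-blocking control 100, at or above a set limit in every replicate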;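 further: luciferase carries N-glycosylation sites so blocking glycosylation raises the light; 0% = median of neutral control wells and 100% = median of 100 nM tunicamycin wells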
NSD2 HMT inh: inhibitors of human histone methyltransferase NSD2 | inhibition, % at 12.5 µM | NSD2 peptide methylation, AlphaScreen, 120 min | 310,000 tested, 0.54% active; in the data active means inhibition above about 50%
AF4-AF9 inh: blocks AF4 peptide binding to human AF9; P42568; AlphaScreen, biotin-AF4 peptide binding to FLAG-AF9; inhibition, % at 10 µM; 350,000 tested, 0.47% active; AID 651704;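 active means every replicate reaching a set inhibition limit, whatever the replicate mean, cut at about 25% in these data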;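 further: 0% = plate neutral control median and 100% = total signal loss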
RAD52 inh: blocks human RAD52 DNA annealing; AID 651710; 360,000 tested, 0.46% active; inhibition, % at 18.7 µM; recombinant RAD52 DNA annealing, FRET fluorescence;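 active means every replicate showing at least 50% inhibition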
RAD54 inh: blocks human RAD54 Holliday junction branch migration. Q92698. FAM/BHQ fluorescence. inhibition, % at 10.4 µM. 360,000 tested, 0.14% active;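 active means mean normalized replicate activity at least 40 and at least half of replicates scoring 40 or more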;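 further: 0% = median of neutral control wells and 100% = median of positive control wells; inhibitors cause a drop in the FAM fluorescence signal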
FN deposition inh: fibronectin deposition inhibition | 350,000 tested, 0.086% active | AH1F fibroblasts, Alexa488-fibronectin deposition fluorescence, overnight | inhibition, % at 12.6 µM;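 active means mean inhibition across replicates of 30% or more, regardless of how many single replicates reach that level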;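 further: positive control wells lacked labelled fibronectin entirely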
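Material: AH1F fibroblast monolayer depositing Alexa488-labelled fibronectin into matrix | Input: 10000 AH1F cells/well | Medium: DMEM plus 2% serum, read in PBS | Reagent: Alexa488-fibronectin, 24 nM final in well | Compound dosing: One dose per compound, pinned | Schedule: 1 h adhesion, overnight exposure | Measured by: Fluorescence at 485 nm excitation, 525 nm emission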
Starred values were filed as active, the others as inactive.

Screening CCCNC(=O)c1c(N)n(CC2CCCO2)c2nc3ccccc3nc12 (stereo unspecified) returned Glyco luc inh 7.6 and FN deposition inh -0.8.
For Brc1ccc2[nH]cc(/C=N/N3CCCCC3)c2c1 the results were Glyco luc inh -0.3, NSD2 HMT inh 4.9, AF4-AF9 inh 25.8*, RAD52 inh -2.4 and FN deposition inh 4.9.
Screening O=C(O)[C@@H]1[C@@H](CO)[C@@H]2Cn3c(ccc(-c4ccncc4)c3=O)[C@H]1N2S(=O)(=O)c1ccccc1F returned AF4-AF9 inh -2.9, RAD54 inh -11.0 and FN deposition inh 4.0.
For CC(=O)N1C[C@@H]2C(c3ccccc3)[C@H](C1)N2C (stereo partly specified) the results were FN deposition inh -6.1.
For CC(C)NC(=O)N1C[C@@H]2N[C@H](C1)C2c1ccccc1 (stereo partly specified) the results were FN deposition inh -9.7.
`CN(C)c1ccc(CN2CC=C(c3ccc(F)cc3)CC2)cc1` gave Glyco luc inh 6.9, NSD2 HMT inh 51.2*, RAD54 inh -5.5 and FN deposition inh -0.2.
For C=CCN1[C@@H]2CN(S(C)(=O)=O)C[C@H]1C2c1ccccc1 (stereo partly specified) the results were FN deposition inh 4.4.
`O=C1NC(=O)N(c2ccccc2)C(=O)/C1=C/c1ccc(Sc2ccccc2)o1` gave Glyco luc inh 0.5.
Screening c1ccc2c(c1)[IH]c1ccccc1-2 returned Glyco luc inh 53.7*, AF4-AF9 inh -11.7, RAD52 inh 47.1, RAD54 inh 51.9* and FN deposition inh 12.9.
`O=C1CC[C@@]2(O)[C@H]3Cc4ccc(O)c5c4[C@@]2(CCN3CC2CC2)C1O5` (stereo partly specified) gave RAD52 inh -12.7.
CCN(CC)c1ccc(N=Cc2c(O)n(-c3ccccc3C)c(=O)[nH]c2=O)cc1 was read as Glyco luc inh 7.0, NSD2 HMT inh 0.9, RAD54 inh -18.6 and FN deposition inh 0.0.
For ClCCOCCCl the results were Glyco luc inh 85.1*, RAD52 inh -6.6 and RAD54 inh -11.6.
For CC12CC[C@H]3[C@@H](CCC4(O)C[C@H](O)CCC34/C=N/NC(=O)c3ccccc3F)C1(O)CCC2C1=CC(=O)OC1 (stereo partly specified) the results were Glyco luc inh 11.8, NSD2 HMT inh 0.0, AF4-AF9 inh -11.1, RAD52 inh 4.4, RAD54 inh -9.4 and FN deposition inh -9.3.
CC=Cc1ccc2n(c1=O)C[C@H]1[C@H](CO)[C@@H](C(=O)OC)[C@@H]2N1S(=O)(=O)c1ccccc1C (mixture of isomers) was read as AF4-AF9 inh 1.4, RAD52 inh 53.2*, RAD54 inh 4.7 and FN deposition inh -7.4.
Screening CCOc1cc2c(cc1OCC)-n1cccc1C(c1cccc(F)c1)NC2 (stereo unspecified) returned Glyco luc inh -1.2, NSD2 HMT inh 6.5, AF4-AF9 inh 26.1*, RAD52 inh -7.5, RAD54 inh 3.7 and FN deposition inh -7.2.
CC=Cc1ccc2n(c1=O)C[C@@H]1[C@@H](CO)[C@H](C(=O)OC)[C@H]2N1S(=O)(=O)c1ccccc1C (mixture of isomers) was read as AF4-AF9 inh 2.1, RAD52 inh 56.1*, RAD54 inh -3.4 and FN deposition inh -0.5.
O=C1NC(=O)N(Cc2ccccc2)C(=O)/C1=C/C=C/c1ccco1 was read as Glyco luc inh 32.1*, NSD2 HMT inh 28.1, AF4-AF9 inh 1.2, RAD52 inh -156.5 and FN deposition inh 0.9.
COc1ccc(C(O)(c2cncnc2)C2CC2)cc1 (stereo unspecified) was read as AF4-AF9 inh -1.6 and RAD52 inh 6.9.
For O=C(O)[C@@H]1[C@@H](CO)[C@@H]2Cn3c(ccc(-c4cccnc4)c3=O)[C@H]1N2S(=O)(=O)c1ccccc1F the results were AF4-AF9 inh 0.3, RAD52 inh -2.2 and RAD54 inh 10.3.
Screening CC=Cc1ccc2n(c1=O)C[C@@H]1[C@@H](CO)[C@H](C(=O)O)[C@H]2N1S(=O)(=O)c1ccccc1F (mixture of isomers) returned AF4-AF9 inh -1.6, RAD52 inh -0.2 and RAD54 inh -0.2.
For C/C=C/c1ccc(C2[C@@H]3CN(Cc4cccc(F)c4)C[C@H]2N3)cc1 (stereo partly specified) the results were AF4-AF9 inh 11.0, RAD52 inh 37.7 and FN deposition inh -3.1.
CC(=O)OC(C)(C)/C=C/C(=O)C(C)(O)C1C(O)CC2(C)C3CC=C4C(CC(O)C(=O)C4(C)C)C3(C)C(=O)CC12C (stereo unspecified) was read as Glyco luc inh -19.7, NSD2 HMT inh 4.0, AF4-AF9 inh -2.1, RAD52 inh -3.4 and FN deposition inh 30.5*.
CCCCCCCSc1cc(OC)c(CCNC)cc1OC was read as Glyco luc inh -7.9, NSD2 HMT inh 68.6* and RAD54 inh 36.0.
c1ccc2c(c1)-c1cccc3cccc-2c13 was read as Glyco luc inh 0.6, AF4-AF9 inh -2.0, RAD52 inh -4.6 and RAD54 inh -2.7.
`C=CCn1c(O)c(C(CC)=NC(C)c2ccccc2)c(=O)[nH]c1=O` (stereo unspecified) gave Glyco luc inh 25.6*, NSD2 HMT inh -0.1, RAD54 inh -1.7 and FN deposition inh 5.4.
C=C1C(=O)O[C@@H]2C[C@@H](C)[C@@H]3C=CC(=O)[C@@]3(C)[C@@H](O)[C@H]12 was read as Glyco luc inh -22.4, AF4-AF9 inh -4.2, RAD52 inh -3.1, RAD54 inh 7.7 and FN deposition inh 50.0*.
C=C1C(C)C2C(Cc3ccccc3)NC(=O)C23OC(=O)/C=C/C(O)CCCC(C)C/C=C/C3C1O (stereo unspecified) was read as Glyco luc inh -6.8, NSD2 HMT inh -2.4, AF4-AF9 inh -1.7, RAD52 inh -11.9 and FN deposition inh 41.0*.
`S=C=Nc1cccc(C2(N3CCCCC3)CCCCC2)c1` gave Glyco luc inh -2.5, AF4-AF9 inh 8.6, RAD52 inh 84.2* and RAD54 inh -13.4.
`COC(=O)[C@H]1[C@H](CO)[C@H]2Cn3c(ccc(-c4ccccc4)c3=O)[C@@H]1N2CC1CCOCC1` gave AF4-AF9 inh 0.5, RAD52 inh -3.2 and RAD54 inh -2.3.
`COc1c2c(cc3c1OCO3)CCN(C)C2` gave Glyco luc inh -0.2, AF4-AF9 inh -1.9, RAD52 inh -8.0, RAD54 inh -9.6 and FN deposition inh -5.2.
For CCN(CC)c1ccc(/C=C/[N+](=O)[O-])cc1 the results were Glyco luc inh 7.5, NSD2 HMT inh 7.3, AF4-AF9 inh 1.2, RAD52 inh -50.8, RAD54 inh -10.6 and FN deposition inh 5.3.
For O=C1C(Cl)=CC(=Nc2ccc(O)cc2)C=C1Cl the results were Glyco luc inh 3.1, AF4-AF9 inh 36.3*, RAD52 inh -8.6, RAD54 inh 2.4 and FN deposition inh -27.6.
Screening O=C(Cc1cccnc1)N1CCCCN2[C@@H](CO)[C@H](c3ccc(C#CC4CC4)cc3)[C@@H]2C1 returned AF4-AF9 inh 1.2, RAD52 inh 10.0 and RAD54 inh -4.3.

Assay outcomes as filed in PubChem.
